Rows were chosen to be rich in hits. Some 0.97% of all compounds tested hit in one or more screens of this group.
JMJD2C inh = human JMJD2C demethylase inhibition; Q9H3R0; GST-JMJD2C(1-420) H3K9me3 demethylation, DELFIA europium; inhibition, % at 2.35 µM; actives 0.069% (n = 330,000); AID 2099;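 active = more than half of a compound's replicate wells show inhibition beyond 50%, single wells judged on their own value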;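 note: signal counts dimethyl H3K9 product captured on neutravidin plate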
UCH37 inh = human UCH37 deubiquitinating enzyme inhibition. Q9Y5K5. purified proteasome/UCH37, Ub-AMC cleavage fluorescence. inhibition, % (no concentration beside the values). actives 0.33% (n = 330,000);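 active = mean inhibition over replicate wells above about 20%, limit read from the data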
Target sequence (Q9Y5K5 whole entry, looked up): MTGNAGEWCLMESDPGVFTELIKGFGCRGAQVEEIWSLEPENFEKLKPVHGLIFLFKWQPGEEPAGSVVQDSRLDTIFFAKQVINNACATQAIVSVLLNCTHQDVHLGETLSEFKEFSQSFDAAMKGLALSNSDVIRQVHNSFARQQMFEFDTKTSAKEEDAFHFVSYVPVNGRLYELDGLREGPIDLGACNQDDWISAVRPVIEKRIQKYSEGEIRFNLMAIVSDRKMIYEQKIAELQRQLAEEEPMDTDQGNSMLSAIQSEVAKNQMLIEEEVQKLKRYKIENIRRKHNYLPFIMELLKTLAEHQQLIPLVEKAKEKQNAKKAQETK
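assay system = human UCH37 enzyme supplied as purified proteasome complex | amount = proteasome at 0.15 nM in the dispensed enzyme solution | schedule = 30 min compound-proteasome preincubation then 25 min substrate reaction, room temperature | measured by = fluorescence, ex 355 nm, em 460 nm | benchmarks = no-proteasome wells (full inhibition) and compound-free wells (no inhibition)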
APOBEC3G inh = APOBEC3G (human) deaminase inhibition; Q9HC16; recombinant A3G, ssDNA deamination FAM/TAMRA fluorescence; inhibition, % at 20 µM; actives 0.28% (n = 330,000); AID 493012;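 active = inhibition of at least 40% at 20 µM, with no more than 30% in the related APOBEC3A deaminase screen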
APOBEC3A inh = blocks human APOBEC3A ssDNA deamination | P31941 | recombinant A3A, FAM/TAMRA ssDNA deamination fluorescence | actives 0.41% (n = 330,000) | inhibition, % at 20 µM;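 active = at least 40% inhibition at 20 µM here, with at most 30% in a related deaminase screen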
Target sequence (P31941 whole entry, looked up): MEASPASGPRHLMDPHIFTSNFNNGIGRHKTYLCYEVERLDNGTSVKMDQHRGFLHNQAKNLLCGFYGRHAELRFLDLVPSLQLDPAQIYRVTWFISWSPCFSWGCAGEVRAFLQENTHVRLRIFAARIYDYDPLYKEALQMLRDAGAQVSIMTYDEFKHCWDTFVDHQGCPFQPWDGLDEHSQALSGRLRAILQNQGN
APOBEC3A confirm = confirmation of human APOBEC3A DNA deaminase inhibitors | recombinant A3A, ssDNA deaminase UDG fluorescence assay | shares compounds with APOBEC3A inh | actives 63% (n = 1,400) | inhibition, % at 20 µM;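 active = inhibition reaching a set limit, 80% of the first screen's cutoff, at 20 µM in any replicate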
UDG ctr A3A = counter-screen for APOBEC3A inhibitors: UDG. shares compounds with APOBEC3A inh. UDG counterscreen, FAM/TAMRA uracil oligo fluorescence. inhibition, % at 20 µM. 1,000 tested, under 10 active. AID 504714; call rule not given here
A number is an active result; i = inactive; nt = no result shown.

SMILES | JMJD2C inh | UCH37 inh | APOBEC3G inh | APOBEC3A inh | APOBEC3A confirm | UDG ctr A3A
CCCCn1c(N)c(N(CCC(C)C)C(=O)c2ccc(N3CCCC3=O)cc2)c(=O)[nH]c1=O | i | i | i | 43 | i | i
COC/C=C/C1=CC2=CC(=O)C(C)(OC(=O)c3cnc4ccccc4n3)C(=O)C2=CN1C(CO)CO (stereo not given) | i | i | i | i | nt | nt
COc1ccccc1N/C(=N/S(=O)(=O)c1ccc(Cl)cc1)c1ccccc1 | i | i | i | i | nt | nt
CCOC(=O)C1=C(C)N(c2ccc(OC)cc2)C(=O)/C1=C\c1cccs1 | i | i | i | i | nt | nt
COc1ccc(NC(=O)Cc2coc3cc(C)c(C(C)C)cc23)cc1S(=O)(=O)N1CCOCC1 | i | i | i | 48.5 | i | nt
CC(=O)OC(COC1C[C@@H]2CC[C@@]1(C)C2(C)C)C[N+]1(C)CCCCC1 (stereo not given in full) | i | i | i | 48 | 70 | i
O=C(COC(=O)C1CCN(S(=O)(=O)c2cc([N+](=O)[O-])ccc2Cl)CC1)Nc1ncc(Cl)cc1Cl | i | i | i | 51 | 50 | i
NC(=S)NN=Cc1ccccc1OC(=O)c1cc2ccccc2oc1=O | nt | i | nt | nt | nt | nt
Cc1ccc(OCC(=O)NN=Cc2cccs2)c([N+](=O)[O-])c1 | nt | i | nt | nt | nt | nt
COc1cc(/C=N\NC(=O)c2ccc(Cl)cc2)ccc1Oc1ccc([N+](=O)[O-])cn1 | i | nt | i | 48 | 63 | i
O=C(NC(=S)Nc1ccccc1C(=O)O)c1cncc(Br)c1 | i | i | i | 41 | 18 | i
O=C1N/C(=N\N=Cc2cccs2)SC1Cc1cccc(Cl)c1Cl (stereo not given) | nt | i | nt | nt | nt | nt
C[N+]1(CC(=O)OCCCc2ccccc2)CCCCC1 | i | i | i | 48.3 | 83.4 | i
Cc1ccc[n+](CC(=O)Nc2cc(C(F)(F)F)ccc2N2CCOCC2)c1 | i | i | i | 48.1 | 65.3 | i
CCNc1nc(SC(C)C(=O)OC)nc(N(C)C)n1 (stereo not given) | i | i | i | i | nt | nt
O=C(CCc1ccccc1)OCCOC(=O)CCc1ccccc1 | i | i | i | i | nt | nt
O=C(NN=Cc1cccs1)c1sccc1-n1cccc1 | nt | i | nt | nt | nt | nt
COc1cc(C=NNc2ccnc(=O)[nH]2)ccc1O | nt | i | nt | nt | nt | nt
CCOC(=O)c1ccc(NC(=O)CSc2nc(C)cc(=O)[nH]2)cc1 | i | i | i | 45.8 | 66.3 | i
COc1cccc(N2CCN(CC(=O)NC(=O)NCc3ccco3)CC2)c1 | i | i | i | 47 | 27 | i
CCN1C(=NCCCCO)N[C@@H](c2cccc(C(F)(F)F)c2)C(C(=O)OC)=C1C | i | nt | i | 50 | 61 | i
O=C(Cn1c(=O)n(Cc2ccco2)c(=O)c2c3c(sc21)CCCCC3)Nc1ccccc1 | i | i | i | 49.3 | 54.6 | nt
S=c1[nH]nc(-c2ccco2)n1N=Cc1ccccn1 | nt | i | nt | nt | nt | nt
Cn1c(=NNC(=O)c2ccccc2Cl)sc2ccccc21 | nt | i | nt | nt | nt | nt
CN(C)S(=O)(=O)c1ccc(C(=O)NCC[N+]2(C)CCCCCC2)o1 | i | i | i | 93.3 | 72.8 | i
SMILES | JMJD2C inh | UCH37 inh | APOBEC3G inh | APOBEC3A inh | APOBEC3A confirm | UDG ctr A3A
O=C(Nc1c(C(=O)N2CCCC2)cnn1-c1ccccc1)c1cccc(F)c1 | i | i | i | i | nt | nt
O=C(c1cccs1)N1CCc2c([nH]c3ccccc23)C1c1ccc(Cl)cc1 (stereo not given) | i | i | i | i | nt | nt
COc1cccc(-c2ccc(-c3noc(-c4cccs4)n3)c(OC)n2)c1 | i | i | i | 68 | 72 | i
C[N+](C)(C)CCCNC(=O)c1ccc(/C=N/O)nc1 | i | nt | i | 41 | 72 | i
CCn1c(=O)n(CC)c2cc(NC(=O)C(C)c3ccccc3)c(Br)cc21 (stereo not given) | i | i | i | 54 | i | nt
Cc1cccc2nc(C(=O)Nc3cc(Cl)ccc3-n3cncn3)cn12 | i | i | i | 49 | 36 | i
O=[N+]([O-])c1ccccc1/C=C/C=N/Nc1nc(N2CCCCC2)nc(N2CCCCC2)n1 | i | nt | i | 78.2 | 80.7 | i
COc1ccc(C(=O)NCCCN2CCOCC2)cc1 | nt | i | i | 72 | i | i
CCn1nc(C)c(C=NNC(=O)Cn2nnnc2N)c1C | nt | i | nt | nt | nt | nt
O=C(Nc1cc(C(F)(F)F)ccc1N1CCOCC1)c1ccc[n+]([O-])c1 | i | i | i | i | nt | nt
CCOC(=O)CSc1nc2c(sc(=S)n2-c2ccccc2OC)c(=O)n1-c1ccccc1OC | i | i | i | i | nt | nt
COC(=O)C1=C(C)N(Cc2ccccc2)C(=NCCCCO)N[C@H]1c1cccc(C(F)(F)F)c1 | i | i | i | 44 | 57 | i
CC(Nc1cc(C)cc(C)c1)=[N+](C)CCNS(=O)(=O)c1ccc(Cl)cc1 | i | i | i | 45 | 67 | i
CCN1/C(=C/c2cc[n+](CCCS(=O)(=O)[O-])c3ccccc23)Sc2ccccc21 | i | i | i | 76 | 69 | i
COc1ccccc1Oc1ccc(S(=O)(=O)N2CCCCC2)cc1NC(=O)CCNC(C)=O | i | i | i | 58 | i | nt
Nc1nn2c(-c3ccccc3)cc(=O)[nH]c2c1N=Nc1ccc(Br)cc1 | nt | i | nt | nt | nt | nt
CCc1cccc(C)c1NC(=O)c1cc(=O)[nH]c2ccc(S(=O)(=O)N3CCOCC3)cc12 | i | i | i | 43 | 35 | i
CCC1(c2ccccc2)NC(=O)N(CC(=O)Nc2ccccc2N2CCCC2)C1=O (stereo not given) | i | i | i | i | nt | nt
C=C(C)C1CC=C(C)C(=NNC(=O)COc2cccc(C)c2)C1 (stereo not given) | nt | i | nt | nt | nt | nt
C[N+]12CCCCC1[C@@H](CO)CCC2 (stereo not given in full) | i | i | i | 56 | 71 | i
Cc1cc(-c2n[nH]c(=S)n2N=Cc2ccc(Br)s2)n[nH]1 | nt | i | nt | nt | nt | nt
O=C(CSc1nccc(=O)[nH]1)NCc1ccco1 | i | i | i | 48.8 | 35.0 | i
CCn1nc(NC(=O)COC)c2cc3cc(C)ccc3nc21 | i | i | i | 45.1 | 59.0 | i
N#Cc1c(N=Cc2cccnc2)sc2c1CCCC2 | nt | i | nt | nt | nt | nt
Cn1ccccc1=Nc1cccc[n+]1C | nt | i | nt | nt | nt | nt
SMILES | JMJD2C inh | UCH37 inh | APOBEC3G inh | APOBEC3A inh | APOBEC3A confirm | UDG ctr A3A
C/C=C/C(=O)N1CC2(CC(c3cccc(NC(=O)CC)c3)=NO2)C[C@H]1C(N)=O (stereo not given in full) | i | i | i | i | nt | nt
CCc1nc(-c2ccc(C)nc2OC)no1 | i | i | i | 67 | 62 | i
Cc1cc(NC(=O)Nc2cc(C)nn2-c2ccccc2)n(-c2ccccc2)n1 | i | i | i | i | nt | nt
COc1ccc(OCC(O)Cn2cnc(-c3ccc(Br)cc3)c2)cc1 (stereo not given) | i | i | i | i | nt | nt
CCCCNC(=O)c1c(CSc2ccc(Cl)cc2)noc1C(=O)NCCC | i | i | i | i | nt | nt
COCCN=C1N[C@@H](c2cccc(C(F)(F)F)c2)C(C(=O)OC)=C(C)N1Cc1ccccc1 | i | i | i | 63 | 44 | nt
COc1ccc(NC(=O)/C(C#N)=C\c2ccc(Br)o2)cc1 | i | nt | i | 70.8 | 42.0 | i
CCOC(=O)C(=O)NN=C(c1ccccc1)c1ccc(OC)cc1 | nt | i | nt | nt | nt | nt
N#C/C(=C\c1ccc(-c2cccc([N+](=O)[O-])c2)o1)C(=O)N1CCOCC1 | i | i | i | i | nt | nt
O=C1/C(=C\c2ccc(O)c(O)c2)SC(=S)N1Cc1ccccc1 | i | i | i | i | nt | nt

Compound activity as filed in PubChem BioAssay.
